Experimental data taken from ChEMBL document CHEMBL1799970, “Dipyrimidine amines: a novel class of chemokine receptor type 4 antagonists with high specificity” (J Med Chem, 2010).
pIC50: −log10 of the molar value. Active and inactive are the calls of the source. The calls are words filed in the database; no cut-off is given here. Where a SMILES comes first, the peptide text is derived from it. Bridges are numbered along the chain shown (N, C = ends). [ ]: non-standard residue; d: D form. 2Nal = N[C@@H](Cc1ccc2ccccc2c1)C(=O)O; Cit = NC(=O)NCCC[C@H](N)C(=O)O

How the values were obtained:
[1] = target: T1, C-X-C chemokine receptor type 4 (Homo sapiens, UniProt P61073); assay: Antagonist activity at CXCR4 in human MDA-MB-231 cells assessed as inhibition of CXCL12-mediated cell invasion at 100 nM by […] cell invasion assay; format: functional, cell-based
T1 sequence (P61073 whole entry): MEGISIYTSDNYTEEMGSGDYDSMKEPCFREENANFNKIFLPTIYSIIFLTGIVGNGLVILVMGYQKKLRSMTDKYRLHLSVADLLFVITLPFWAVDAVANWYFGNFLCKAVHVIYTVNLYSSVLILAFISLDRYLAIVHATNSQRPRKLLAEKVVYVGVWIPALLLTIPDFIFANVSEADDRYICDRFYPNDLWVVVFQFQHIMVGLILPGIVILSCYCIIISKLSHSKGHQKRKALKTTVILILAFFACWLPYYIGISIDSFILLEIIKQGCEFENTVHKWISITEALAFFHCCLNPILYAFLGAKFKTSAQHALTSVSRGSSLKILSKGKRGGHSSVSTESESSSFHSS

[2] = target: T1, C-X-C chemokine receptor type 4; assay: Antagonist activity at CXCR4 in human MDA-MB-231 cells assessed as inhibition of CXCL12-mediated cell invasion at 10 nM by […] cell invasion assay; format: functional, cell-based
[3] = target: T1, C-X-C chemokine receptor type 4; assay: Displacement of biotinylated-TN14003 from CXCL12 binding site of CXCR4 in human MDA-MB-231 cells assessed as concentration required to inhibit >50% using rhodamine staining; format: cell-based
How it was run: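 MDA-MB-231 cells preincubated with compound at 1, 10, 100, 1000 nM, fixed in 4% formaldehyde, incubated with 50 nM biotinylated peptide antagonist then streptavidin-rhodamine; EC is lowest concentration blocking >50% of binding.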

MDA-MB-231 [4] = assay: Antiangiogenic activity against human MDA-MB-231 cells xenografted in nude mouse assessed as hemoglobin level at 10 mg/kg, sc measured after 10 days by […] plug assay; format: functional; details: route subcutaneous; for inhibition in vivo at 10 mg/kg: Mus musculus, MDA-MB-231, sc, 240 h
How it was run: (§1)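 Nude mice, two s.c. flank plugs each (6 mice/group): 2×10^5 MDA-MB-231 cells in 0.5 mL growth factor-reduced Matrigel with compound mixed at 1 µM. From next day, daily s.c. dosing between plugs (10 mg/kg; peptide 300 µg/kg). Day 10 plugs excised, homogenized in water; supernatant with Drabkin's solution, 52 °C 10 min then RT 20 min, A540.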

Mus musculus [5] = assay: Antiinflammatory activity in C57BL/6L mouse assessed as inhibition of carrageenan-induced paw edema at 10 mg/kg, ip administered 30 mins before carrageenan challenge measured after 76 hrs; format: functional; details: for inhibition in vivo at 10 mg/kg: route intraperitoneal
[6] = Antimetastatic activity against HGF/TGF-beta/CXCR4/MMP2 expressing human OMM 2.3 cells xenografted in nude mouse eye assessed as decrease in number of hepatic micrometastases at 300 ug/kg, ip administered 3 days after tumor implantation QD for 28 days by hematoxylin and eosin staining; format: functional; set-up: scale not given: the % may be the effect or the level left
How it was run: (§2)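 Female nude mice, 10/group; 1×10^6 OMM2.3 cells into posterior chamber of right eye day 0. Daily i.p. dosing (10 mg/kg or 300 µg/kg in 0.1 mL 45% cyclodextrin) from day 3; vehicle controls; tumor eyes enucleated day 7. Day 28 livers formalin-fixed, H&E; micrometastases (<100 µm) counted in six central sections, averaged per section.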

Mus musculus [7] = assay: Antiinflammatory activity in C57BL/6L mouse assessed as inhibition of carrageenan-induced paw edema at 300 ug/kg, ip administered 30 mins before carrageenan challenge measured after 76 hrs; format: functional, organism-based
Mus musculus [8] = assay: Protection against bleomycin-induced lung injury in mouse assessed as decrease in interstitial structural distortion at 300 ug/kg, ip administered 1 day before bleomycin treatment and daily for 20 days by hematoxylin and eosin staining; format: functional, organism-based
How it was run: (§3)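 Mice, 10/group, anesthetized with isoflurane; 4 U/kg bleomycin in 100 µL PBS instilled intratracheally. Dosing i.p. (10 mg/kg, 300 µg/kg, or saline) from 1 day before bleomycin, daily for 20 days. Lungs harvested day 20, H&E-stained sections examined microscopically.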

Mus musculus [9] = assay: Protection against bleomycin-induced lung injury in mouse assessed as decrease in alveolar structural distortion at 300 ug/kg, ip administered 1 day before bleomycin treatment and daily for 20 days by hematoxylin and eosin staining; format: functional, organism-based; how it was run: as §3
MDA-MB-231 [10] = assay: Antiangiogenic activity against human MDA-MB-231 cells xenografted in nude mouse assessed as hemoglobin level at 300 ug/kg, sc measured after 10 days by […] plug assay; format: functional, organism-based; how it was run: as §1
Mus musculus [11] = assay: Protection against bleomycin-induced lung injury in mouse assessed as decrease in lung fibrosis at 300 ug/kg, ip administered 1 day before bleomycin treatment and daily for 20 days by hematoxylin and eosin staining; format: functional; set-up: scale not given: the % may be the effect or the level left; how it was run: as §3
[12] = target: T2, C-C chemokine receptor type 3 (Homo sapiens) (UniProt P51677); assay: Antagonist activity at human CCR3 expressed in human U87 cells expressing CD4 assessed as inhibition of CCL5-induced cAMP production pretreated for 15 mins before forskolin challenge by TR-FRET analysis; format: functional, cell-based; details: U-87MG ATCC
T2 sequence (whole entry): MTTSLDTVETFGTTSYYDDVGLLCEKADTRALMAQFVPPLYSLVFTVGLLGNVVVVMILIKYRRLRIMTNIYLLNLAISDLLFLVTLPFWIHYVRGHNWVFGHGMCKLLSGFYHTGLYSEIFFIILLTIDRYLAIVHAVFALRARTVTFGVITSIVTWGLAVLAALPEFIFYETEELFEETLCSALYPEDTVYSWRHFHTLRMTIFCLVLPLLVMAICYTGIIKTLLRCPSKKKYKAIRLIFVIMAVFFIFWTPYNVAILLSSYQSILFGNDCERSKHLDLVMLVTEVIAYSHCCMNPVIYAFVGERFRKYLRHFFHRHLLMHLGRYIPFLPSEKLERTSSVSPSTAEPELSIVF
How it was run: (§4)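 U87CD4CCR3 or U87CD4CCR5 cells pretreated with compound 15 min at room temperature, then stimulated with 150 ng/mL CCL5 in presence of 5 µM forskolin; cAMP measured by TR-FRET LANCE kit.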

[13] = target: T1, C-X-C chemokine receptor type 4; assay: Antagonist activity at human CXCR4 expressed in human U87 cells expressing CD4 assessed as inhibition of CXCL12-induced cAMP production pretreated for 15 mins before forskolin challenge by TR-FRET analysis; format: functional, cell-based, U-87MG ATCC
[14] = target: C-C chemokine receptor type 5 (Homo sapiens) (UniProt P51681); assay: Antagonist activity at human CCR5 expressed in human U87 cells expressing CD4 assessed as inhibition of CCL5-induced cAMP production pretreated for 15 mins before forskolin challenge by TR-FRET analysis; format: functional, cell-based; details: U-87MG ATCC; how it was run: as §4
C-C chemokine receptor type 5 (Homo sapiens), sequence (P51681 whole entry, looked up): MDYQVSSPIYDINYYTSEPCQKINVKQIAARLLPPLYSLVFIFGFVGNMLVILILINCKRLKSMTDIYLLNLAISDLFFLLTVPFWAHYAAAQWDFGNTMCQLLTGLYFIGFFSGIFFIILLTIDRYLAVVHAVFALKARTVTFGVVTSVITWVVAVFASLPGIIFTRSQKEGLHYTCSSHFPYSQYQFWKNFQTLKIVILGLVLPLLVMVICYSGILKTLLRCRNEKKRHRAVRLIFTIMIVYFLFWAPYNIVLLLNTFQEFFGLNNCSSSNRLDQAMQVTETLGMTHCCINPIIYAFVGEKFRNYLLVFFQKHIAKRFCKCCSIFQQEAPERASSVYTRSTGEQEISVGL

[15] = Half life in iv dosed mouse; format: ADME, organism-based; details: in vivo
Mus musculus [16] = assay: Protection against bleomycin-induced lung injury in mouse assessed as decrease in interstitial structural distortion at 10 mg/kg, ip administered 1 day before bleomycin treatment and daily for 20 days by hematoxylin and eosin staining; format: functional, organism-based; set-up: dose 10 mg/kg; how it was run: as §3
[17] = Antimetastatic activity against HGF/TGF-beta/CXCR4/MMP2 expressing human OMM 2.3 cells xenografted in nude mouse eye assessed as decrease in number of hepatic micrometastases at 10 mg/kg, ip administered 3 days after tumor implantation QD for 28 days by hematoxylin and eosin staining; format: functional; set-up: scale not given: the % may be the effect or the level left; details: route intraperitoneal; how it was run: as §2
Mus musculus [18] = assay: Protection against bleomycin-induced lung injury in mouse assessed as decrease in alveolar structural distortion at 10 mg/kg, ip administered 1 day before bleomycin treatment and daily for 20 days by hematoxylin and eosin staining; format: functional, organism-based; set-up: dose 10 mg/kg; how it was run: as §3
Mus musculus [19] = assay: Protection against bleomycin-induced lung injury in mouse assessed as decrease in lung fibrosis at 10 mg/kg, ip administered 1 day before bleomycin treatment and daily for 20 days by hematoxylin and eosin staining; format: functional; set-up: scale not given: the % may be the effect or the level left; details: route intraperitoneal; how it was run: as §3

Row | SMILES | inhibition [1] [%] | inhibition [2] [%] | EC [3] [nM] | inhibition in vivo at 10 mg/kg (Mus musculus [5]) [%] | further results
1 | c1ccc(NCc2ccc(CNc3ccccc3)cc2)cc1 | 64 | 54 | – | – | –
2 | Fc1nccc(NCc2ccc(CNc3ccnc(F)n3)cc2)n1 | 81 | 65 | 1 | – | –
3 | COc1nccc(NCc2ccc(CNc3ccnc(OC)n3)cc2)n1 | 65 | 24 | 10 | – | inhibition in vivo at 10 mg/kg (MDA-MB-231 [4]): > 30%
4 | Fc1cnc(NCc2ccc(CNc3ncc(F)cn3)cc2)nc1 | 75 | 75 | 1 | – | –
5 | Fc1cnc(NCc2ccc(CNc3nccc(C(F)(F)F)n3)cc2)nc1 | 93 | 73 | 1 | 20 | inhibition in vivo at 10 mg/kg (MDA-MB-231 [4]): > 30%
6 | N=C(N)NCCC[C@H](NC(=O)[C@@H]1CSSC[C@H](NC(=O)[C@H](Cc2ccc3ccccc3c2)NC(=O)[C@H](CCCNC(=N)N)NC(=O)[C@@H](N)CCCNC(=N)N)C(=O)N[C@@H](Cc2ccc(O)cc2)C(=O)N[C@@H](CCCNC(N)=O)C(=O)N[C@@H](CCCCN)C(=O)N[C@H](CCCCN)C(=O)N2CCC[C@H]2C(=O)N[C@@H](Cc2ccc(O)cc2)C(=O)N[C@@H](CCCNC(=N)N)C(=O)N[C@@H](CCCNC(N)=O)C(=O)N1)C(N)=O (H-RR[2Nal]CY[Cit]K[dK]PYR[Cit]CR-NH2; disulfide 4-13) | – | – | – | – | Activity [6]: 50%; inhibition (Mus musculus [7]): Active; Activity (Mus musculus [8]): Active; Activity (Mus musculus [9]): Active; inhibition (MDA-MB-231 [10]): Active; Activity (Mus musculus [11]): 85%
7 | COc1ncc(F)c(NCc2ccc(CNc3nc(OC)ncc3F)cc2)n1 | 100 | 77 | 1 | 20 | –
8 | Clc1nc(Cl)nc(NCc2ccc(CNc3nc(Cl)nc(Cl)n3)cc2)n1 | 82 | 61 | 10 | – | –
9 | c1ccc(NCc2ccc(CNc3ccccn3)cc2)nc1 | – | – | – | – | inhibition [12]: inactive; pIC50 [13]: 8.74; inhibition (Mus musculus [5]): Active; inhibition [14]: inactive
10 | Fc1cccc(NCc2ccc(CNc3cccc(F)n3)cc2)n1 | 85 | 55 | 100 | – | –
11 | c1ccc(NCc2ccc(CNc3ncccn3)cc2)cc1 | – | – | – | 20 | –
12 | CCOCCN1CCN(C(=O)c2cnc(NCc3ccc(CNc4ncc(F)cn4)cc3)nc2C(F)(F)F)CC1 | 95 | 34 | 1 | 20 | inhibition [12]: inactive; inhibition in vivo at 10 mg/kg (MDA-MB-231 [4]): > 30%; pIC50 [13]: 8.27; inhibition [14]: inactive
13 | c1cnc(NCc2ccc(CNc3ccc(N4CCCC4)cc3)cc2)nc1 | 82 | 57 | 1 | – | –
14 | Fc1cnc(Cl)nc1NCc1ccc(CNc2ccnc(NCCN3CCOCC3)n2)cc1 | 100 | 84 | 1 | > 50 | half-life [15]: 15 min; Activity (Mus musculus [16]): Active; Activity [17]: 50%; inhibition [12]: inactive; Activity (MDA-MB-231 [4]): 70%; Activity (Mus musculus [18]): Active; pIC50 [13]: 9.10; Activity (Mus musculus [19]): 55%; inhibition [14]: inactive
15 | Fc1ccc(NCc2ccc(CNc3ccc(F)cn3)cc2)nc1 | 68 | 45 | 100 | – | –

Further lines, with some results ahead:

Row | inhibition [1] [%] | inhibition [2] [%] | EC [3] [nM] | SMILES | inhibition in vivo at 10 mg/kg (Mus musculus [5]) [%] | further results
16 | 58 | 32 | 100 | Fc1ccccc1NCc1ccc(CNc2ccccc2F)cc1 | – | –
17 | 73 | 61 | 100 | c1cnc(NCc2ccc(CNc3ccccc3N3CCCC3)cc2)nc1 | – | –
18 | 100 | 100 | 1 | Clc1cccc(NCc2ccc(CNc3ncccn3)cc2)n1 | > 50 | inhibition in vivo at 10 mg/kg (MDA-MB-231 [4]): > 30%
19 | 64 | 58 | 100 | c1ccc(NCc2ccc(CNc3ncccn3)cc2)nc1 | – | –
20 | 78 | 41 | 10 | c1cnc(NCc2ccc(CNc3cccc(N4CCCC4)c3)cc2)nc1 | – | –
21 | 80 | 53 | – | Fc1cccc(NCc2ccc(CNc3ncccn3)cc2)n1 | > 50 | inhibition in vivo at 10 mg/kg (MDA-MB-231 [4]): > 30%
22 | 62 | 41 | – | Fc1ccccc1NCc1ccc(CNc2ncccn2)cc1 | – | –
23 | 100 | 82 | 10 | Clc1ccc(NCc2ccc(CNc3ncccn3)cc2)nc1 | 20 | –
